Laboratory results reported in ChEMBL document CHEMBL2086288, “Synthesis, antimicrobial and cytotoxicity study of 1,3-disubstituted-1H-naphtho[1,2-e][1,3]oxazines” (2012).

Columns and labels:
A549 [1] = experiment: Growth inhibition of human A549 cells at 20 uM after 48 hrs by MTT assay; format: functional; details: A549, 48 h, read-out: GI
Procedure, shortened: (§1)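 Cells from ECACC, grown in RPMI-1640 with 10% FCS and 1% penicillin, 37 °C, 5% CO2. Seeded at 3×10^3 cells/well in 100 µL medium. Compounds added 24 h later from filter-sterilized DMSO stocks. MTT (2.5 mg/mL in PBS, 20 µL) added, then at least 4 h incubation. Formazan dissolved in DMSO after 48 h treatment, absorbance read at 570 nm. Results given as % viable cells versus untreated.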

HCT-116 [2] = experiment: Growth inhibition of human HCT116 cells at 20 uM after 48 hrs by MTT assay; format: functional; details: HCT-116, 48 h, read-out: GI; procedure, shortened: as §1
MCF7 [3] = experiment: Growth inhibition of human MCF7 cells at 10 uM after 48 hrs by MTT assay; format: functional; details: MCF7, 48 h, read-out: GI
Procedure, shortened: (§2)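 Cells from ECACC are kept in RPMI-1640 with 10% FCS and 1% penicillin at 37 °C in 5% CO2. They are seeded at 3×10^3 cells/well and dosed after 24 h from filter-sterilized DMSO stocks, then treated for 48 h. MTT (2.5 mg/mL in PBS) is added, formazan is dissolved in DMSO, and A570 is read. Viability is given as % of untreated.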

HCT-116 [4] = experiment: Growth inhibition of human HCT116 cells at 10 uM after 48 hrs by MTT assay; format: functional; details: HCT-116, 48 h, read-out: GI; procedure, shortened: as §2
PC-3 [5] = experiment: Growth inhibition of human PC3 cells at 10 uM after 48 hrs by MTT assay; format: functional; details: PC-3, 48 h, read-out: GI; procedure, shortened: as §2
A549 [6] = experiment: Growth inhibition of human A549 cells at 10 uM after 48 hrs by MTT assay; format: functional; details: A549, 48 h, read-out: GI; procedure, shortened: as §2
Aspergillus niger = experiment: Antifungal activity against Aspergillus niger MTCC 8184 after 7 days by tube dilution method; format: functional
Procedure, shortened: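 Tube (serial) dilution MIC in Sabouraud dextrose broth I.P., 25 °C for 7 days. Results are recorded as MIC and reported as pMIC in mM.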

HCT-116 [7] = experiment: Growth inhibition of human HCT116 cells at 50 uM after 48 hrs by MTT assay; format: functional; details: HCT-116, 48 h, read-out: GI; procedure, shortened: as §2
Escherichia coli = experiment: Antibacterial activity against Escherichia coli MTCC 1652 after 24 hrs by tube dilution method; format: functional
MCF7 [8] = experiment: Growth inhibition of human MCF7 cells after 48 hrs by MTT assay; format: functional, cell-based; procedure, shortened: as §2
PC-3 [9] = experiment: Growth inhibition of human PC3 cells at 50 uM after 48 hrs by MTT assay; format: functional; details: PC-3, 48 h, read-out: GI; procedure, shortened: as §2
Candida albicans = experiment: Antifungal activity against Candida albicans MTCC 227 after 48 hrs by tube dilution method; format: functional
A549 [10] = experiment: Growth inhibition of human A549 cells after 48 hrs by MTT assay; format: functional, cell-based; procedure, shortened: as §2
Bacillus subtilis = experiment: Antibacterial activity against Bacillus subtilis MTCC 2063 after 24 hrs by tube dilution method; format: functional
MCF7 [11] = experiment: Growth inhibition of human MCF7 cells at 50 uM after 48 hrs by MTT assay; format: functional; details: MCF7, 48 h, read-out: GI; procedure, shortened: as §2
A549 [12] = experiment: Growth inhibition of human A549 cells at 50 uM after 48 hrs by MTT assay; format: functional; details: A549, 48 h, read-out: GI; procedure, shortened: as §2
HCT-116 [13] = experiment: Growth inhibition of human HCT116 cells after 48 hrs by MTT assay; format: functional, cell-based; procedure, shortened: as §2
Staphylococcus aureus = experiment: Antibacterial activity against Staphylococcus aureus MTCC 2901 after 24 hrs by tube dilution method; format: functional
MCF7 [14] = experiment: Growth inhibition of human MCF7 cells at 1 uM after 48 hrs by MTT assay; format: functional; details: MCF7, 48 h, read-out: GI; procedure, shortened: as §2
A549 [15] = experiment: Growth inhibition of human A549 cells at 1 uM after 48 hrs by MTT assay; format: functional; details: A549, 48 h, read-out: GI; procedure, shortened: as §2
PC-3 [16] = experiment: Growth inhibition of human PC3 cells at 1 uM after 48 hrs by MTT assay; format: functional; details: PC-3, 48 h, read-out: GI; procedure, shortened: as §2

Row | SMILES | inhibition of growth at 10 µM (MCF7 [3]) [%] | inhibition of growth at 10 µM (HCT-116 [4]) [%] | inhibition of growth at 10 µM (PC-3 [5]) [%] | inhibition of growth at 10 µM (A549 [6]) [%] | -logMIC (Aspergillus niger) | inhibition of growth at 50 µM (HCT-116 [7]) [%] | -logMIC (Escherichia coli) | inhibition of growth at 50 µM (PC-3 [9]) [%] | -logMIC (Candida albicans) | -logMIC (Bacillus subtilis) | inhibition of growth at 50 µM (MCF7 [11]) [%] | inhibition of growth at 50 µM (A549 [12]) [%] | -logMIC (Staphylococcus aureus) | also measured
1 | O=c1[nH]cc(F)c(=O)[nH]1 [FLUOROURACIL] | – | – | – | – | – | – | – | – | – | – | – | – | – | inhibition of growth at 20 µM (A549 [1]): 79%; inhibition of growth at 20 µM (HCT-116 [2]): 78%
2 | Fc1ccc(C2=NC(c3ccccc3)c3c(ccc4ccccc34)O2)cc1 (stereo unspecified) | 29 | 12 | 14 | 18 | 1.45 | 56 | 2.35 | 39 | 1.75 | 2.05 | 51 | 50 | 1.75 | growth inhibition (GI) (MCF7 [8]): Dose-dependent effect; growth inhibition (GI) (A549 [10]): Dose-dependent effect; growth inhibition (GI) (HCT-116 [13]): Dose-dependent effect
3 | Cc1ccc(C2N=C(c3ccc(Br)cc3)Oc3ccc4ccccc4c32)cc1 (stereo unspecified) | 26 | 2 | 0 | 13 | 1.53 | 10 | 1.83 | 2 | 1.83 | 1.83 | 33 | 32 | 1.83 | –
4 | COc1ccc(C2=NC(c3ccc(OC)cc3)c3c(ccc4ccccc34)O2)cc1 (stereo unspecified) | 22 | 27 | 17 | 22 | 1.5 | 29 | 2.1 | 19 | 1.8 | 2.1 | 26 | 35 | 1.5 | –
5 | Fc1ccc(C2=NC(c3ccc(F)cc3)c3c(ccc4ccccc34)O2)cc1 (stereo unspecified) | 36 | 5 | 22 | 20 | 1.47 | 51 | 1.47 | 29 | 1.77 | 1.77 | 50 | 50 | 2.07 | growth inhibition (GI) (MCF7 [8]): Dose-dependent effect; growth inhibition (GI) (A549 [10]): Dose-dependent effect; growth inhibition (GI) (HCT-116 [13]): Dose-dependent effect
6 | COc1ccc(C2=NC(c3ccccc3)c3c(ccc4ccccc34)O2)cc1 (stereo unspecified) | 37 | 8 | 19 | 19 | 1.47 | 14 | 2.37 | 23 | 1.77 | 1.77 | 42 | 43 | 1.77 | –
7 | O=[N+]([O-])c1ccc(C2=NC(c3ccccc3)c3c(ccc4ccccc34)O2)cc1 (stereo unspecified) | 34 | 4 | 6 | 17 | 1.48 | 14 | 1.78 | 8 | 1.78 | 1.78 | 42 | 43 | 1.78 | –
8 | CO[C@@]12[C@H](COC(N)=O)C3=C(C(=O)C(C)=C(N)C3=O)N1C[C@@H]1N[C@@H]12 [MITOMYCIN] | – | – | – | – | – | – | – | – | – | – | – | – | – | inhibition of growth at 1 µM (MCF7 [14]): 82%; inhibition of growth at 1 µM (A549 [15]): 70%; inhibition of growth at 1 µM (PC-3 [16]): 70%
9 | Cc1ccc(C2=NC(c3ccccc3)c3c(ccc4ccccc34)O2)cc1 (stereo unspecified) | 36 | 8 | 14 | 19 | 1.45 | 38 | 2.05 | 20 | 1.75 | 1.45 | 46 | 43 | 1.75 | –
10 | Clc1ccc(C2=NC(c3ccc(Cl)cc3)c3c(ccc4ccccc34)O2)cc1 (stereo unspecified) | 16 | 2 | 1 | 28 | 1.51 | 10 | 2.11 | 2 | 1.81 | 1.81 | 38 | 54 | 1.51 | –
11 | Cc1ccc(C2N=C(c3ccc([N+](=O)[O-])cc3)Oc3ccc4ccccc4c32)cc1 (stereo unspecified) | 35 | 7 | 8 | 13 | 1.5 | 21 | 1.8 | 12 | 1.8 | 1.8 | 40 | 41 | 1.8 | –
12 | COc1ccc(C2=NC(c3ccc(C)cc3)c3c(ccc4ccccc34)O2)cc1 (stereo unspecified) | 36 | 7 | 1 | 15 | 1.48 | 14 | 2.08 | 10 | 1.78 | 1.78 | 39 | 36 | 1.78 | –
